Laboratory results as given in the EternaBench riboswitch data.

System: MS2 coat protein
Experiment: apparent Kd, MS2 coat protein; higher = weaker binding; RNA-MaP array; FMN 200 µM where present
Method in brief: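 Binding was read on Illumina sequencing-chip clusters where stalled E. coli RNA polymerase had transcribed each design. A titration of SNAP-549-labelled MS2 coat protein began at 0.7 or 1.5 nM and doubled to 3 µM, once without ligand and once with constant ligand, in 100 mM Tris-HCl pH 7.5, 80 mM KCl, 4 mM MgCl2, BSA, DTT, yeast tRNA and Tween-20. The apparent Kd is the median of filtered per-cluster binding-curve fits, based on green signal normalised to red-channel RNA signal and control-cluster median Fmax.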

[1] = designed as: OFF switch for flavin mononucleotide, no ligand
[2] = ligand present: flavin mononucleotide, designed as: OFF switch for flavin mononucleotide
[3] = designed as: ON switch for flavin mononucleotide, no ligand
[4] = ligand present: flavin mononucleotide, designed as: ON switch for flavin mononucleotide

Row | Sequence | apparent Kd [1] | apparent Kd [2] | apparent Kd [3] | apparent Kd [4]
1 | GGUUGGCGAGGAUAUACAUGAGGAUCACCCAUGUGGUCCUGAGGCUGAUCAAGCCUAUGUAGAAGGCGCAAAUC | 215 nM | 38.1 nM | – | –
2 | AGUAAGAUGCAGAAGGUGUCAGCGAGAGCUGCACAUGAGGAUCACCCAUGUUGUCGGUGACGACGCAAGGAUAUGCAUCUUACA | – | – | 89.2 nM | 15.8 nM
3 | AAACACGGACAUGAGGAUCACCCAUGUGGCGAAAGCCUUGGAAGAAGGCCGAUAGCAAAGCUAUCGGAGGAUAUUCAUACCGUG | – | – | 17.2 nM | 5.78 nM
4 | UUAAUUAUACAAGGAUAUCUAAUGGACUUACGACAAACAUGAGGAUCACCCAUGUAAAUAUAUAAAGAGAAGGUGUAUUUUCAG | – | – | 73.5 nM | 41.5 nM
5 | AAGGCCUAUUCCAGGACUAUCGUACUAGAAGGGUGACUUGACAUGAGGAUCACCCAUGUACGAGCACAGGAUAUAGAUGAAAGG | – | – | 42.7 nM | 20.2 nM
6 | AAAAGGCUAGGAUAUACCAGUGGGUGUAAGAACUCAAAUUUACAUGAGGAUCACCCAUGUAGAAGGAGUAAAAU | 20.4 nM | 30.2 nM | – | –
7 | AAGGUGAGAGGAUAUACAUGAGGAUCACCCAUGUGUCGGCCCUCCACAUAUGCCUUGUGUAGAAGGCUCCCGAG | 14.6 nM | 22.3 nM | – | –
8 | GCUGACGAUGUAGGAUAUCUCGACGAUAAGUCGAGAGAAGGACAUGAGGAUCACCCAUGUAAAAUCCCGUCAGCGAGGAAACUC | 16.4 nM | 23.1 nM | – | –
9 | AAAUACCAAGGAUAUACAUGAGGAUCACCCAUGUACAAACCCGUGGAACGGAUCUUUGGUAGAAGGUGGACAUA | 13.9 nM | 11.9 nM | – | –
10 | AGGAUAGGAAACUUUGUCCAUUGUACAGAAGGCCAACAUGAGGAUCACCCAUGUAAGAAAAGGAUGGAGGAUAUGUAUAGGGCC | – | – | 25.8 nM | 12.3 nM
11 | GCCUCAUAGUAGAAGGGACUUAGACAGUAAAGCAAAUAGAGGAAUUAACAUGAGGAUCACCCAUGUCAGGAUAUACUAAGAGGC | 11.3 nM | 12.1 nM | – | –
12 | CUCUUGUGAGGAUAUCAGUAGUAAAAAAAUAAAAUUACUACUGAGAAGGCACAUGAGGAUCACCCAUGUGUCUU | 14 nM | 13.1 nM | – | –
13 | CCAAACUGAGGAUAUACAUGAGGAUCACCCAUGUGCCCGCGGUCAUAUGUAGCCUAGUGUAGAAGGCAGAAAAC | 75.5 nM | 25 nM | – | –
14 | AUAAAGUGAGGAUAUACAUGAGGAUCACCCAUGUGAAAGUCUAAAAAAAUGACAAAAAGUAGAAGGCACAAAUA | 23.8 nM | 24.3 nM | – | –
15 | ACACGUGUGUCAGGAUAUCACACUAAUUGGACUAACUAUAUGAAAGCACAUGAGGAUCACCCAUGUGAGAAGGGACGCCACCUG | 12 nM | 9.97 nM | – | –
16 | GUAUUUAUAUAAGGAUAUAAGUCUAGGACAUGAGGAUCACCCAUGUGUGUCUUAGAAGGUAUAUGGGUAAUACUGUUACAGUAA | – | – | 226 nM | 112 nM
17 | CCAUGGUGGGCAGGAUAUCGUCCAGCUUGCGGACGAGAAGGGCCAGAACAUGAGGAUCACCCAUGUGAAAGGCGGGUUGUCCAA | 21.6 nM | 103 nM | – | –
18 | GGGUACAUCGGAGGAUAUCAUGUAAAUACAUGAGGAUCACCCAUGUCGAUGGAGACAUCGGAGAUAGAGAAGGCCGAUGUACCG | – | – | 476 nM | 11 nM
19 | UGCGGUAGAGGAUAUACGUAGAUACAGAUUCAUGUAGAACUACAUGAGGAUCACCCAUGUAGAAGGCUAUCGCU | 39.2 nM | 482 nM | – | –
20 | GCCUCAUCCGUCAGGAUAUACAGCCGCUCCCUGUUGUAGAAGGGACAUGAGGAUCACCCAUGUACGUACCACCC | 53.6 nM | 117 nM | – | –
21 | GAAUUAAUGAUCCAAUUUUACAACAUGAGGAUCACCCAUGUGCAGGAUAUCGUGUGUUUUAUAUUCGAGAAGGGCAAAUACAUU | 161 nM | 287 nM | – | –
22 | AAAGACAGAGGAUAUGCACGCCGACCCGGGCGGGAAGUCGGACAUGAGGAUCACCCAUGUAGAAGGCUGAGAAA | 11.3 nM | 14.8 nM | – | –
23 | GAAUAAUUGAUCCAAUUUUACAACAUGAGGAUCACCCAUGUGCAGGAUAUCGUGAAAGUUAAAUACGAGAAGGGCAAGAACUGU | 220 nM | 344 nM | – | –
24 | CUGAGCCUAGGAUAUACUGGCUGUAAGCUUGAUGCCUGCACACAUGAGGAUCACCCAUGUAGAAGGAGGCCAGG | 17.2 nM | 21.1 nM | – | –
25 | UUGCUCAAAUGGGCAGGGACCUCACAUGAGGAUCACCCAUGUCAGGAUAUCCUAGUUUGGACGUAGGAGAAGGGACAGAGUAUC | 227 nM | 171 nM | – | –
26 | UUAGGACAAGCAGGAUAUGUAACAUGAGGAUCACCCAUGUUGAGACUUUGGCACUCCUACAUGCAGCAGAAGGGCUUCAAACCU | 29.7 nM | 66.4 nM | – | –
27 | CAGAAUUGAGGAUAUGAUCAAUUUAACAUGAGGAUCACCCAUGUAUGGGAAUGAUUCUGAUCAGAAGGCGAUUCUU | 1290 nM | 910 nM | – | –
28 | CGCUCAAGAGAGAAGGAUUGAAUCAGAAGGCGUUACAUGAGGAUCACCCAUGUAUAGUAGUGUAACGAGGAUAUGAAAUGAGCG | 133 nM | 437 nM | – | –

Row | Sequence | apparent Kd [1] | apparent Kd [2] | apparent Kd [3] | apparent Kd [4]
29 | GCCCUCGCUGAGGAUAUUAUCUGGUUCGAUUGAUAAGAAGGCAGUACAUGAGGAUCACCCAUGUGGUUCGUCCG | 76.7 nM | 363 nM | – | –
30 | GGGUUGCUACAAGGAUAUGAUGAAAGUGAGACAUCAGAAGGUGUAGUAUCACAUGAGGAUCACCCAUGUAGAACAACCCAAACC | – | – | 369 nM | 23 nM
31 | CCGGAAGUAGAGGAUAUAGGAGUCGAUAGACUCCUAGAAGGCUAUACAUGAGGAUCACCCAUGUGUCCUACCGG | 19.6 nM | 31 nM | – | –
32 | AACAGUACAGGAUAUACAUGAGGAUCACCCAUGUGAUCAUCAAGUGCCGUAGCACGAAGUAGAAGGGUACUGGA | 207 nM | 57 nM | – | –
33 | AGUGGUUACACAGGAUAUCCUCGUUAUUAACUAGGAGAAGGGUGGACACCACACAUGAGGAUCACCCAUGUACCACGAUAAAGA | – | – | 209 nM | 42.4 nM
34 | AAGAGACAUCAGAAGGGAGCCCGAACGCGCGGCUCAGGAUAUGAGAUCUUAUGUAGUACGACAUGAGGAUCACCCAUGUCCGCG | – | – | 28.2 nM | 8.05 nM
35 | GCAGCACUGUAGAACAUGAGGAUCACCCAUGUCGAUUGUUAUGAGGAUAUGCAUCGUAUGAAGAUGCAGAAGGCAUUGUGCUGC | – | – | 5.59 nM | 5.16 nM
36 | UCGCGGGUGCAGAAGGGAUAGGCCUAUUGUCGUGGAGUCUAAACUUAACAUGAGGAUCACCCAUGUCAGGAUAUGCCCACGCGA | 9.17 nM | 10.2 nM | – | –
37 | GUUUUUGCAUGAGGAUAUGCUCGCAUUUCAAGAGCAGAAGGUAUUUCUUUUGACAUGAGGAUCACCCAUGUAUUUAUCAUUGAA | – | – | 21 nM | 18.9 nM
38 | GGGUACAUCGGAGGAUAUCAUGUAAAUACAUGAGGAUCACCCAUGUCGAUGGAGACAUUGGAGAUUGAGAAGGCCGAUGUACCG | – | – | 156 nM | 219 nM
39 | AAAGCGGGAUAGAAGGUCUGCUUGGUGUAUUACAUGAGGAUCACCCAUGUAGAAGGAUAUAUCUCAUUCUUGGGCUCACCCAAA | 208 nM | 367 nM | – | –
40 | AGGAAGUGAGGAUAUGCAGUGGCUAGUAGACGCUAGCACUUGUAGAAGGCACAUGAGGAUCACCCAUGUUUAAA | 31.9 nM | 36.9 nM | – | –
41 | GGUAGAAACAUUAACAUGAGGAUCACCCAUGUCAAAAGAAAUGAGGAUAUCGUCUACAAUGUAUAUGAGAAGGCAUGGUCUGCC | – | – | 20.2 nM | 14.6 nM
42 | GCUACUACAUGAGGAUCACCCAUGUAUCCGUAGCGGGCCGCACAGGAUAUCAACCUCGGAAGAGGUGAGAAGGGUGAUACUCAU | – | – | 23.2 nM | 38.1 nM
43 | UCAUUUCUGUAAGGAUAUUUAAACAUGACGAUACAUGAGGAUCACCCAUGUAAAGAAGGUACAAAUACAUAUAAUGCAAUGUUC | 7.55 nM | 7.39 nM | – | –
44 | CAGUACUGAGGAUAUACAUGAGGAUCACCCAUGUGUUCCAGCUAGGAAACUAGCAAAUGUAGAAGGCAGUACUG | 212 nM | 317 nM | – | –
45 | AAGACUAGAGGAUAUACAUGAGGAUCACCCAUGUAACUGUCAGGUGACUGACGGAAAAGUAGAAGGCUAGUCAA | 16.6 nM | 20 nM | – | –
46 | AAUCUUUUUAUGGGAUUAGAAUAUGAGGAUAUCAUUUGUUUAUACAUGAGGAUCACCCAUGUUUCUGAGAAGGCAUAUAUAAUA | – | – | 44.6 nM | 10.2 nM
47 | CGGCCGUAAGGAUAUACAUGAGGAUCACCCAUGUAUGGAAUAGCAUGAGGCGGCCCAGGUAGAAGGUAUGCCCG | 20.8 nM | 30.5 nM | – | –
48 | AUAAUUUUAUAUAUCUUUUUUAUCAGAAGGCAUAACAUGAGGAUCACCCAUGUAUAUUAUAGUUAUGAGGAUAUGAUUUAGUUA | 10.2 nM | 11.4 nM | – | –
49 | CGGCUACCCAGUAUGGGUAUUUUUACAGAAGGCCAGGCACAUGAGGAUCACCCAUGUCAAGUUUUGGAGGAUAUGUUAGUGUCG | – | – | 5.58 nM | 4.25 nM
50 | GGUGGCGUGAUAACGCUAGAUAUAACAUGAGGAUCACCCAUGUAGGAUAUCCUGCCGAGAGGGCGGGAGAAGGACAACCAAUGG | 41.9 nM | 41.8 nM | – | –
51 | UUAUGGCUAGGAUAUGCACGUGCAUGUUCAAGUCAAAGAAGACAUGAGGAUCACCCAUGUAGAAGGAGCGGUAC | 37.8 nM | 24.2 nM | – | –
52 | AAAACGCAAGGAUAUACAUGAGGAUCACCCAUGUAGACAAUAUAAAGGGUCUCACCAUGUAGAAGGUGCUACCC | 21.3 nM | 16.5 nM | – | –
53 | AGUGUCAUCGAGAAGGCCUCAACAUGAGGAUCACCCAUGUUGCAAAAUGGGAGGAUAUCAAAACUACAGCUACGUUUCGUAGCA | – | – | 69.1 nM | 9.44 nM
54 | CAAAGUAGCACAGGAUAUCAUACAUGAGGAUCACCCAUGUCAAGAAGCAAAUGAGAAGGGUGCAGACGGUGUUGGAGCGGUUGC | – | – | 68.6 nM | 7.02 nM
55 | UCUAGACAUGAGGAUCACCCAUGUGAGGAUAUGAUGCGAUCGUCGAAAGACGAUAGCAUCAGAAGGCACGUAUG | 65.1 nM | 113 nM | – | –
